Hits are enriched below; roughly 3.8% of the tested compounds scored in any of these assays.
KCNQ1 inh – inhibitors of human KCNQ1 channel, primary screen, cell-based, thallium flux, high-throughput; Potassium voltage-gated channel subfamily KQT member 1 (Homo sapiens), P51787; CHO-K1 KCNQ1, FluxOR thallium flux fluorescence; active compounds read high; B-score at 10 µM; 310,000 tested, 1.3% active; AID 2642, 2010;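 active means compounds whose thallium flux B-score, printed positive for inhibition, exceeds three library SD while starting fluorescence stays within three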;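 further: channel opened by potassium depolarization with thallium stimulus after 20 min compound exposure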
hERG rescue – hERG rescue from dofetilide block, primary screen, cell-based, CHO-hERG, FluxOR thallium flux, dofetilide IC70 | dofetilide IC70 present | activation (rescue from dofetilide block), less the hit threshold, % at 10 µM | 310,000 tested, 0.51% active | AID 1511, 2009;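 active means activation above the mean of controls blocked by dofetilide plus 5 SD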;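 further: thallium influx through hERG after potassium depolarization seen as dye fluorescence rise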
Kir21 block – inhibitors of mouse Kir2.1 inward-rectifier potassium channel; Inward rectifier potassium channel 2 (Mus musculus), P35561; HEK293-Kir2.1, FluxOR thallium flux fluorescence; active compounds read low; B-score at 10 µM; 310,000 tested, 0.85% active; AID 1672, 2009;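 active means fluorescence ratio B-score at or below minus 3 SD of library scores, with starting-brightness B-score within 2 SD, cut at about -4.2 in these data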;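 further: channel flux triggered by added potassium and thallium sulfate stimulus; B-score of peak minus minimum fluorescence over baseline after thallium stimulus; more negative B-score means stronger Kir2.1 block with less thallium influx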
KCNK3 inh – human KCNK3 channel inhibitors, primary screen, CHO cells, FluxOR thallium flux, B-score | B-score at 10 µM | Potassium channel subfamily K member 3 (Homo sapiens), O14649 | AID 602410, 2012 | FluxOR fluorescence; active compounds read low | 340,000 tested, 0.84% active;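 active means B-score under library mean minus 4 SD, starting fluorescence ratio at most library mean plus 5 SD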;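 further: more negative B-score means stronger inhibition of thallium flux through KCNK3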
KCNK9 block – KCNK9 potassium channel inhibitors, primary screen, HEK293 cells, thallium flux; FluxOR thallium flux fluorescence; active compounds read low; B-score at 10 µM; 310,000 tested, 1.2% active; AID 488922, 2010;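 active means ratio B-score over 3 SD below the library mean, with starting fluorescence within 5 SD of its mean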;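 further: negative B-score means less thallium flux so channel inhibition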
KCNQ1 pot – potentiators or activators of KCNQ1 channel, primary screen, cell-based, thallium flux, high-throughput; 310,000 tested, 0.35% active; AID 2648, 2010; B-score at 10 µM; CHO-K1 KCNQ1, thallium flux FluxOR fluorescence; active compounds read high;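 active means fluorescence ratio B-score, a plate-corrected score, at least three library SD, with initial intensity B-score within 5 SD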
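Doses: Single concentration per compound, DMSO matched to controls | Test system: KCNQ1-transfected CHO-K1 cells | Timing: 90 min dye loading and 20 min compound exposure, both at room temperature | Measured by: Kinetic FluxOR thallium fluorescence, 10-s 1-Hz baseline, 110-s post-stimulus read | Medium: Assay buffer with matched DMSO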
KCNK9 inh conf – KCNK9 potassium channel inhibitors, confirmation, HEK293 cells, thallium flux, duplicate. shares compounds with KCNK9 block. FluxOR thallium flux fluorescence. inhibition, % at 10 µM. 4,900 tested, 43% active. AID 492992, 2010;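 active means thallium signal inhibited by more than 5 SD of the compound-free buffer control wells, on both duplicate plates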;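 further: 0% = assay buffer control wells without compound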
Kir2-1 spec – mouse Kir2.1 channel inhibition, confirmation, selectivity assay for KCNK9 modulator project, cell-based, HEK293, thallium flux; shares compounds with KCNK9 block; Kir2.1 cells, FluxOR thallium flux fluorescence; inhibition, % at 10 µM; 4,900 tested, 4% active; AID 492993, 2010;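 active means thallium signal drop more than 5 SD beyond the mean of the no-compound control wells, seen in both duplicate plates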;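 further: signal is fluorescence rise after thallium addition divided by baseline fluorescence; plate controls were assay buffer only for no effect and full block by chlorpromazine control for full effect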
HEK293 Tl ctr – thallium flux in non-induced HEK293 cells, confirmation, counter-screen for KCNK9 inhibitor project, cell-based, second counter screen, non-induced KCNK9-HEK293; 4,900 tested, 40% active; inhibition, % at 10 µM; FluxOR thallium flux; shares compounds with KCNK9 block;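 active means thallium signal drop beyond 5 SD of the untreated control mean, on both duplicate plates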;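 further: plate controls were buffer only IC0 wells for no effect and SID17386958 at its maximal inhibitory level for full effect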
An asterisk follows results filed as active.

`COc1cc(/C=C2\SC(=S)N(Nc3ccccc3)C2=O)ccc1O` gave KCNQ1 inh inactive, hERG rescue -4, Kir21 block -0.83, KCNK3 inh inactive, KCNK9 block inactive and KCNQ1 pot inactive.
Cc1ccc(NC(=O)CN2CCc3cc4c(cc3C2C)OCCCO4)cc1 (centres undefined) was read as KCNQ1 inh inactive, hERG rescue -12, Kir21 block 0.12, KCNK3 inh inactive, KCNK9 block inactive and KCNQ1 pot inactive.
`COc1cccc(/C=N/NC(=O)c2csc(-n3nc(C)cc3C(F)(F)F)n2)c1` gave KCNQ1 inh inactive, hERG rescue -3, Kir21 block 0.03, KCNK3 inh inactive, KCNK9 block -15*, KCNQ1 pot inactive, KCNK9 inh conf inactive, Kir2-1 spec inactive and HEK293 Tl ctr inactive.
`Cc1ccc(C)c(OCCC(=O)OCC(=O)Nc2cccc(S(=O)(=O)N3CCCC3)c2)c1` gave KCNQ1 inh inactive, hERG rescue -11, Kir21 block -0.54, KCNK3 inh inactive, KCNK9 block inactive and KCNQ1 pot inactive.
CC(C)(C)C(=O)NCCN1CCN(C(=O)C(C)(C)C)CC1 was read as KCNQ1 inh inactive, hERG rescue -9, Kir21 block -1.6, KCNK3 inh inactive, KCNK9 block inactive and KCNQ1 pot inactive.
CCOC(=O)/C(=C/c1c2ccccc2cc2ccccc12)NC(=O)c1ccccc1 was read as KCNQ1 inh inactive, hERG rescue -7, Kir21 block -0.03, KCNK3 inh -11*, KCNK9 block -16*, KCNQ1 pot inactive, KCNK9 inh conf 58%*, Kir2-1 spec inactive and HEK293 Tl ctr 39%*.
Screening CCC(=NCCc1c(C)[nH]c2ccccc12)C1=C(O)CC(c2ccccc2)CC1=O (centres undefined) returned KCNQ1 inh inactive, hERG rescue -6, Kir21 block -0.65, KCNK3 inh inactive, KCNK9 block inactive, KCNQ1 pot inactive, KCNK9 inh conf inactive, Kir2-1 spec inactive and HEK293 Tl ctr inactive.
CC(=O)NCCC(Cc1ccccc1)c1ccco1 (centres undefined) was read as KCNQ1 inh inactive, hERG rescue -1, Kir21 block -0.19, KCNK3 inh inactive, KCNK9 block inactive and KCNQ1 pot inactive.
`COc1cc2c(cc1OC)C(NC(=O)C(F)(F)F)CNC2=O` (centres undefined) gave KCNQ1 inh inactive, hERG rescue -6, Kir21 block -1.1, KCNK3 inh inactive, KCNK9 block inactive and KCNQ1 pot inactive.
`COc1ccc(NC(=O)CCSc2ccc(C)cc2)cc1S(=O)(=O)Nc1ccccc1Cl` gave KCNQ1 inh inactive, hERG rescue -6, Kir21 block -1.2, KCNK3 inh inactive, KCNK9 block inactive, KCNQ1 pot inactive, KCNK9 inh conf inactive, Kir2-1 spec inactive and HEK293 Tl ctr inactive.
Nc1nc(SCC(=O)Nc2ccc([N+](=O)[O-])cc2)[nH]c(=O)c1NC(=O)c1ccc(Br)o1 was read as KCNQ1 inh inactive, hERG rescue 0, Kir21 block -0.85, KCNK3 inh inactive, KCNK9 block inactive and KCNQ1 pot inactive.
Oc1ccccc1Oc1c(F)c(F)nc(N2CCCC2)c1F was read as KCNQ1 inh inactive, hERG rescue -13, Kir21 block -1.8, KCNK3 inh inactive, KCNK9 block inactive and KCNQ1 pot inactive.
For COc1ccc2c(c1)-c1nc(/N=C/c3ccc(O)cc3)sc1CC2 the results were KCNK3 inh inactive.
`Cc1cccc(CSc2nc(N)c(C#N)c(-c3cccs3)c2C#N)c1` gave KCNQ1 inh inactive, hERG rescue -7, Kir21 block 2.9, KCNK3 inh inactive, KCNK9 block -8.5*, KCNQ1 pot inactive, KCNK9 inh conf 48%*, Kir2-1 spec inactive and HEK293 Tl ctr 46%*.
Screening COC(=O)c1ccc(Oc2nc(C)cc(Oc3ccccc3)n2)cc1 returned KCNQ1 inh inactive, hERG rescue -11, Kir21 block 0.54, KCNK3 inh inactive, KCNK9 block inactive, KCNQ1 pot inactive, KCNK9 inh conf inactive, Kir2-1 spec inactive and HEK293 Tl ctr inactive.
CC(C)CCn1c(SCC(=O)N2CC(=O)Nc3ccccc32)nc2scc(-c3cccs3)c2c1=O was read as KCNQ1 inh inactive, hERG rescue -8, Kir21 block 0.35, KCNK3 inh inactive, KCNK9 block inactive and KCNQ1 pot inactive.
`Cc1sc2nc(SCc3ccc(C(=O)O)cc3)n(Cc3ccco3)c(=O)c2c1C` gave KCNQ1 inh inactive, hERG rescue -16, Kir21 block 1.8, KCNK3 inh inactive, KCNK9 block inactive, KCNQ1 pot inactive, KCNK9 inh conf inactive, Kir2-1 spec inactive and HEK293 Tl ctr inactive.
For CN(c1ccccc1)S(=O)(=O)c1cccc(NC(=O)CSc2nncn2C)c1 the results were KCNQ1 inh inactive, hERG rescue -4, Kir21 block -0.08, KCNK3 inh inactive, KCNK9 block inactive and KCNQ1 pot inactive.
For COc1cccc(C(N)=O)c1 the results were KCNQ1 inh inactive, hERG rescue -2, Kir21 block -0.3, KCNK3 inh inactive, KCNK9 block inactive and KCNQ1 pot inactive.
Screening Cc1ccc(NC(=O)CN2CCc3cc4c(cc3C2C)OCCCO4)cc1C (centres undefined) returned KCNQ1 inh inactive, hERG rescue -11, Kir21 block 0.24, KCNK3 inh inactive, KCNK9 block inactive, KCNQ1 pot inactive, KCNK9 inh conf inactive, Kir2-1 spec inactive and HEK293 Tl ctr 31%*.

Screening results deposited in PubChem BioAssay by Johns Hopkins Ion Channel Center.
